The test system of series [1] is Tyrosine-protein kinase JAK2 (Homo sapiens), O60674 [V617F]. The note with it: HEL 92.1.7, dose 1000.0 nM, time 3.0 hrs.
A short description of series [2]: Toxicity in athymic BALB/c nude mouse xenografted with mouse Ba/F3 cells harboring JAK2 V617F mutant assessed as liver weight at 150 mg/kg, po administered for 12 days relative to control. It counts as organism-based, BaF3. The note with it: in vivo, 288 h, time 12 day. The method, boiled down: (§1)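 Ba/F3-JAK2V617F cells (2 × 10^6 in serum-free medium) were injected into the tail vein of BALB/c nude mice. From day 4 after inoculation, mice got SB1518 by oral gavage (10 ml/kg) at 50 or 150 mg/kg once daily. Groups held 10 mice, and four naive mice gave baseline values.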

Series [3] can be described thus: Toxicity in athymic BALB/c nude mouse xenografted with mouse Ba/F3 cells harboring JAK2 V617F mutant assessed as weight loss at 150 mg/kg, po administered for 12 days. It counts as organism-based, BaF3. The note with it: in vivo, 288 h, time 12 day. Put shortly: as §1
The nature of series [4]: Toxicity in athymic BALB/c nude mouse xenografted with mouse Ba/F3 cells harboring JAK2 V617F mutant assessed as platelet count at 150 mg/kg, po administered for 12 days by ScilVET abc hematology analyzer method. It counts as organism-based, BaF3. The note with it: in vivo, 288 h, time 12 day. The method, boiled down:
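Engraftment model: BALB/c nude mice were given 2 × 10^6 Ba/F3-JAK2V617F cells i.v. by tail vein. Once-daily oral gavage (10 ml/kg) of 50 or 150 mg/kg began on day 4 after inoculation, with 10 mice per group and four naive mice as baseline. Blood counts were taken on a veterinary hematology analyzer.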

Series [5] can be described thus: Toxicity in athymic BALB/c nude mouse xenografted with mouse Ba/F3 cells harboring JAK2 V617F mutant assessed as hematocrit count at 150 mg/kg, po administered for 12 days by ScilVET abc hematology analyzer method. It counts as organism-based, BaF3. As to conditions: in vivo, 288 h, time 12 day. The method, boiled down:
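BALB/c nude mice were injected in the tail vein with 2 × 10^6 Ba/F3-JAK2V617F cells in serum-free medium. Oral dosing at 50 or 150 mg/kg once daily began on day 4, with 10 mice per group and 4 naive baseline mice. Blood counts were taken on a hematology analyzer.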

Series [6] can be described thus: Toxicity in SCID Beige mouse xenografted with human SET2 cells assessed as decrease in body weight at 75 mg/kg, po administered for 18 days relative to control. It counts as organism-based. The arrangement: scale not given: the % may be the effect or the level left. The note with it: in vivo, 432 h, time 18 day.
Series [7] can be described thus: Toxicity in SCID Beige mouse xenografted with human SET2 cells assessed as increase in body weight at 150 mg/kg, po administered for 18 days relative to control. It counts as organism-based. The note with it: in vivo, 432 h, time 18 day. (A xenograft is tissue or cells of one species grown in another, often human tumour cells in immunodeficient mice.)
Series [8] can be described thus: Toxicity in SCID Beige mouse xenografted with human SET2 cells assessed as platelet count at 150 mg/kg, po administered for 18 days by ScilVET abc hematology analyzer method. As to conditions: in vivo, 432 h, time 18 day. It counts as organism-based.
A short description of series [9]: Toxicity in SCID Beige mouse xenografted with human SET2 cells assessed as hematocrit count at 150 mg/kg, po administered for 18 days by ScilVET abc hematology analyzer method. It counts as organism-based. As to conditions: in vivo, 432 h, time 18 day.
Series [10] is described as follows: Toxicity in SCID Beige mouse xenografted with human SET2 cells assessed as leukopenia at 150 mg/kg, po administered for 18 days by ScilVET abc hematology analyzer method. It counts as organism-based. The note with it: in vivo, 432 h, time 18 day.
A short description of series [11]: Cytotoxicity against human EPC cells derived from healthy volunteers assessed as inhibition of cell viability incubated for 48 hrs by CellTiterGlo assay. It counts as toxicity, cell-based. The method, boiled down: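 Erythroid progenitors expanded from PBMCs of PV patients or normal volunteers using a 2-step protocol. On day 12 of expansion, cells were exposed to compound for 48 h and viability was read by CellTiter-Glo. Day-12 cells were phenotyped by CD71/CD235A flow staining.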
On the technique in general: In ATP-based viability assays light output follows the ATP content of the culture.

A short description of series [12]: Induction of apoptosis in human EPC cells derived from polycythemia vera patients assessed as activation of caspase-3/7 level incubated for 16 hrs. It counts as toxicity, cell-based. As to conditions: human, epc, time 16 hrs.
Series [13] can be described thus: Induction of apoptosis in human EPC cells derived from healthy volunteers assessed as activation of caspase-3/7 level incubated for 16 hrs. It counts as toxicity, cell-based.
The nature of series [14]: Cytotoxicity against human Erythroid progenitor cells assessed as inhibition of colony growth formation. It counts as toxicity, cell-based, Erythroid progenitor cell. Put shortly:
(§2)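 PBMCs from PV patients, 2–8 × 10^5 per plate, were plated in minimal methylcellulose medium with graded drug concentrations or DMSO, in triplicate. After 14 days, erythroid (BFU-E, CFU-E) and myeloid (CFU-M, CFU-GM) colonies were counted.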

Series [15] can be described thus: Cytotoxicity against human Myeloid progenitor cells assessed as inhibition of colony growth formation. It counts as toxicity, cell-based, Myeloid progenitor cell. Put shortly: as §2
A further series concerns BaF3. The series is described as follows: Cytotoxicity against mouse BaF3 cells expressing JAK2 V617F mutant xenografted in athymic BALB/c nude mouse assessed as inhibition of cell viability administered for 24 hrs by CellTiterGlo assay. It counts as toxicity, cell-based. As to conditions: in vivo, po, 150 mg/kg.
Series [16] can be described thus: AUC (0 to infinity) in athymic BALB/c nude mouse xenografted with mouse BaF3 cells at 150 mg/kg, po administered for 24 hrs by HPLC analysis. It counts as ADME, organism-based. The note with it: in vivo.
Series [17] can be described thus: Toxicity in athymic BALB/c nude mouse xenografted with mouse Ba/F3 cells harboring JAK2 V617F mutant assessed as spleen weight at 150 mg/kg, po administered for 13 days relative to control. The note with it: in vivo, 312 h.

Active and inactive are the calls of the source. The calls are words filed in the database; no cut-off is given here.

Sequence of Tyrosine-protein kinase JAK2 (Homo sapiens), O60674 [V617F] (O60674 whole entry V617F): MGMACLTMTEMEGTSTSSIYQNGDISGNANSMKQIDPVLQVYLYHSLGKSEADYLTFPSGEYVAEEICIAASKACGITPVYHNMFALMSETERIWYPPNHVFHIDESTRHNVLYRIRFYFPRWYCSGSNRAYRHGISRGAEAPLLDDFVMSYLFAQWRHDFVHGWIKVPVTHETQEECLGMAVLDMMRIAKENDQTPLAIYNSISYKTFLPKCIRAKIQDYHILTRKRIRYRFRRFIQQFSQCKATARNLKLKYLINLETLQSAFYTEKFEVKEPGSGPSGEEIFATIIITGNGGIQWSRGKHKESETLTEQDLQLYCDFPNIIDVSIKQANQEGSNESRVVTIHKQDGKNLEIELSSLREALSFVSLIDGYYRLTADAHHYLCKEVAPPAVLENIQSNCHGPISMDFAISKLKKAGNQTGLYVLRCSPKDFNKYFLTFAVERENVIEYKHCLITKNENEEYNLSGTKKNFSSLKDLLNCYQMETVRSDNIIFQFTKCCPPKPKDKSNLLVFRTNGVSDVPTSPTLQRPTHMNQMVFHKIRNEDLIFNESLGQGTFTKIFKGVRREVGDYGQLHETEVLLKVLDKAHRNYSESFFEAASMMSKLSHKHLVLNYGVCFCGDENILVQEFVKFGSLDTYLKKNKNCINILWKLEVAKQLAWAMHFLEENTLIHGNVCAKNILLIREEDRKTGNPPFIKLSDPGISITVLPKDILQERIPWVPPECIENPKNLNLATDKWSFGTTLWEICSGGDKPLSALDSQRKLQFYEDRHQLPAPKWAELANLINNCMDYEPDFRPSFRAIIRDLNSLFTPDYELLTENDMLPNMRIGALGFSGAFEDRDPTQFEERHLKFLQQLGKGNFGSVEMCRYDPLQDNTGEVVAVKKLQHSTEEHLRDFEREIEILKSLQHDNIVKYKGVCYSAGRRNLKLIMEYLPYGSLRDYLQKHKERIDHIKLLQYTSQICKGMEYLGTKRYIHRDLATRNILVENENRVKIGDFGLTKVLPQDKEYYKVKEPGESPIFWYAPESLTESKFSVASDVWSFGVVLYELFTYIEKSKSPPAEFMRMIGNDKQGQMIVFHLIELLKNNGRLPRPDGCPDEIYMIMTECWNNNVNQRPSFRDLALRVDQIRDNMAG

With `CC(C)(C)c1nc2c3ccc(F)cc3c3c(=O)[nH]ccc3c2[nH]1`, the inhibition result in series [1] was “Active”.
In the case of `Cc1cnc(Nc2ccc(OCCN3CCCC3)cc2)nc1Nc1cccc(S(=O)(=O)NC(C)(C)C)c1`, the inhibition entry in series [1] was “Active”.
As usually defined, the IC50 is the concentration needed to halve the response being measured. As a reminder, the EC50 is the concentration needed to bring the measured effect to its halfway point. For orientation: AUC(0-inf) means total exposure, with the tail of the curve extrapolated. In the case of `C1=C/COCc2cc(ccc2OCCN2CCCC2)Nc2nccc(n2)-c2cccc(c2)COC/1` [PACRITINIB], the Activity in series [2] was 92%; in series [3], “Non-Toxic”; in series [4], “Non-Toxic”; in series [5], “Non-Toxic”; in series [6], 10.1%; in series [7] it was 0.2%. Also, the Activity result is reported as “Non-Toxic” in series [8]; “Non-Toxic” in series [9]; “Non-Toxic” in [10]; “Dose-Dependent Effect” in [12]; “Dose-Dependent Effect” in series [13] (epc, 16 h); 60% in [17]. Also, the IC50 at 48 h in series [11] worked out at 230 nM. Further, the EC50 at 16 h in series [13] (EPC cells derived from healthy volunteers) worked out at 224 nM. Besides, the IC50 in series [14] and in series [15] was 63 nM each time. The FIC50 with BaF3 came to 0.16 µM. This compound gave an AUC(0-inf) in series [16] of 220 ng·h/mL.

Values taken from ChEMBL document CHEMBL5705894, “SB1518, a novel macrocyclic pyrimidine-based JAK2 inhibitor for the treatment of myeloid and lymphoid malignancies” (Leukemia, 2011).
